# ChEMBL document CHEMBL1134356, “Correlation of anti-HIV activity with anion spacing in a series of cosalane analogues with extended polycarboxylate pharmacophores” (J Med Chem, 2001)
# Experiments:
# [1] = In vitro inhibition of cytopathic effect was determined against HIV-1 RF in CEM-SS cells using MTS cytoprotection assay; type: functional, cell-based
# Outline: (§1)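 CEM-SS cells from exponential culture, 5 × 10^3 per well, mixed with pretitered HIV-1 RF and serially diluted compound. Incubated 6 days at 37 °C, 5% CO2. MTS added, colour developed overnight at 37 °C, read at 490 nm, expressed as percent of uninfected drug-free control. EC50 is 50% protection from cytopathic effect; CC50 is 50% death of uninfected cells. Triplicates on each of two sister plates, plate values averaged.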
# MT4 [2] = test: 50% cell death in uninfected MT-4 cells was determined using MTS cytoprotection assay; type: functional; details: Homo sapiens, in the assay text read “MTT cytoprotection assay” for “MTS cytoprotection assay”
# Outline: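 MT-4 cells at 6 × 10^5 cells/mL, infected with HIV-1 IIIB or HIV-2 ROD at 100–300 CCID50, or mock-infected. Serial 5-fold compound dilutions, triplicate wells. After 5 days, viability read by MTT reduction at 540 and 690 nm, median OD of three wells. CC50 is 50% drop in OD540 of mock-infected cells; EC50 is 50% protection from viral cytopathic effect.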
# CEM-SS = test: 50% cell death in uninfected CEM-SS cells was determined using MTS cytoprotection assay; type: functional; details: Homo sapiens; outline: as §1
# MT4 [3] = test: In vitro inhibition of cytopathic effect was determined against HIV-1 IIIB in MT-4 cells using MTT cytoprotection assay; details: Homo sapiens
# [4] = as above; details: MT4
SMILES,EC50 [1] [µM],CC50 (MT4 [2]) [µM],CC50 (CEM-SS) [µM],EC50 (MT4 [3]) [µM],EC50 [4] [µM]
CC(C)CCCC(C)[C@H]1CC[C@H]2[C@@H]3CCC4C[C@@H](CCC=C(c5cc(Cl)c(O)c(C(=O)NCC(=O)O)c5)c5cc(Cl)c(O)c(C(=O)NCC(=O)O)c5)CC[C@]4(C)[C@H]3CC[C@]12C (some centres undefined),3.4,> 125,> 200,57.6,–
CC(C)CCCC(C)[C@H]1CC[C@H]2[C@@H]3CCC4C[C@@H](CCC=C(c5cc(Cl)c(O)c(C(=O)NCC(=O)OC(C)(C)C)c5)c5cc(Cl)c(O)c(C(=O)NCC(=O)OC(C)(C)C)c5)CC[C@]4(C)[C@H]3CC[C@]12C (some centres undefined),–,> 125,> 125,–,> 125
CC(C)CCCC(C)[C@H]1CC[C@H]2[C@@H]3CCC4C[C@@H](CCC=C(c5cc(Cl)c(O)c(C(=O)NCCC(=O)O)c5)c5cc(Cl)c(O)c(C(=O)NCCC(=O)O)c5)CC[C@]4(C)[C@H]3CC[C@]12C (some centres undefined),–,> 125,> 200,–,73.8
CC(C)CCCC(C)[C@H]1CC[C@H]2[C@@H]3CCC4C[C@@H](CCCC(c5cc(Cl)c(O)c(C(=O)NCC(=O)O)c5)c5cc(Cl)c(O)c(C(=O)NCC(=O)O)c5)CC[C@]4(C)[C@H]3CC[C@]12C (some centres undefined),–,> 125,> 200,–,39.4
CC(C)CCCC(C)[C@H]1CC[C@H]2[C@@H]3CCC4C[C@@H](CCC=C(c5cc(Cl)c(O)c(C(=O)N[C@@H](CC(C)C)C(=O)O)c5)c5cc(Cl)c(O)c(C(=O)N[C@@H](CC(C)C)C(=O)O)c5)CC[C@]4(C)[C@H]3CC[C@]12C (some centres undefined),40,> 125,> 200,–,63.4
COc1c(Cl)cc(Cc2cc(C(=CCC[C@H]3CC[C@@]4(C)C(CC[C@H]5[C@@H]6CC[C@H](C(C)CCCC(C)C)[C@@]6(C)CC[C@@H]54)C3)c3cc(Cc4cc(Cl)c(OC)c(C(=O)O)c4)c(OC)c(C(=O)O)c3)cc(C(=O)O)c2OC)cc1C(=O)O (some centres undefined),2.9,41,50,–,12.5
CC(C)CCCC(C)[C@H]1CC[C@H]2[C@@H]3CCC4C[C@@H](CCC=C(c5cc(Cl)c(O)c(C(=O)N[C@@H](CC(=O)O)C(=O)O)c5)c5cc(Cl)c(O)c(C(=O)N[C@@H](CC(=O)O)C(=O)O)c5)CC[C@]4(C)[C@H]3CC[C@]12C (some centres undefined),–,> 125,90,–,–
CC(C)CCCC(C)[C@H]1CC[C@H]2[C@@H]3CCC4C[C@@H](CCC=C(c5cc(Cl)c(OCc6ccc(CC(=O)O)cc6)c(C(=O)O)c5)c5cc(Cl)c(OCc6ccc(CC(=O)O)cc6)c(C(=O)O)c5)CC[C@]4(C)[C@H]3CC[C@]12C (some centres undefined),1.8,–,–,–,4.1
CC(C)CCCC(C)[C@H]1CC[C@H]2[C@@H]3CCC4C[C@@H](CCC=C(c5cc(Cl)c(O)c(C(=O)N[C@@H](Cc6ccccc6)C(=O)O)c5)c5cc(Cl)c(O)c(C(=O)N[C@@H](Cc6ccccc6)C(=O)O)c5)CC[C@]4(C)[C@H]3CC[C@]12C (some centres undefined),> 200,62,> 200,–,> 62
CC(C)CCCC(C)[C@H]1CC[C@H]2[C@@H]3CCC4C[C@@H](CCC=C(c5cc(Cl)c(OCc6ccc(-c7cccc(C(=O)O)c7)cc6)c(C(=O)O)c5)c5cc(Cl)c(OCc6ccc(-c7cccc(C(=O)O)c7)cc6)c(C(=O)O)c5)CC[C@]4(C)[C@H]3CC[C@]12C (some centres undefined),6.1,79,–,–,12
CC(C)CCCC(C)[C@H]1CC[C@H]2[C@@H]3CCC4C[C@@H](CCC=C(c5cc(Cl)c(O)c(C(=O)O)c5)c5cc(Cl)c(O)c(C(=O)O)c5)CC[C@]4(C)[C@H]3CC[C@]12C (some centres undefined),5.1,> 125,–,–,3
COc1ccc(C(=O)Nc2cc(C(=CCC[C@H]3CC[C@@]4(C)C(CC[C@H]5[C@@H]6CC[C@H](C(C)CCCC(C)C)[C@@]6(C)CC[C@@H]54)C3)c3cc(NC(=O)c4ccc(OC)c(C(=O)O)c4)c(OC)c(C(=O)O)c3)cc(C(=O)O)c2OC)cc1C(=O)O (some centres undefined),28.6,81,47,–,8.4
CC(C)CCCC(C)[C@H]1CC[C@H]2[C@@H]3CCC4C[C@@H](CCC=C(c5cc(Cl)c(OCc6ccc(C(=O)O)cc6)c(C(=O)O)c5)c5cc(Cl)c(OCc6ccc(C(=O)O)cc6)c(C(=O)O)c5)CC[C@]4(C)[C@H]3CC[C@]12C (some centres undefined),0.5,89,–,–,–
CC(C)CCCC(C)[C@H]1CC[C@H]2[C@@H]3CCC4C[C@@H](CCCC(c5cc(Cl)c(O)c(C(=O)N[C@@H](CCC(=O)O)C(=O)O)c5)c5cc(Cl)c(O)c(C(=O)N[C@@H](CCC(=O)O)C(=O)O)c5)CC[C@]4(C)[C@H]3CC[C@]12C (some centres undefined),–,> 125,34,–,10.3
CC(C)CCCC(C)[C@H]1CC[C@H]2[C@@H]3CCC4C[C@@H](CCC=C(c5cc(Cl)c(OCc6cccc(C(=O)O)c6)c(C(=O)O)c5)c5cc(Cl)c(OCc6cccc(C(=O)O)c6)c(C(=O)O)c5)CC[C@]4(C)[C@H]3CC[C@]12C (some centres undefined),–,76,–,–,–
CC(C)CCCC(C)[C@H]1CC[C@H]2[C@@H]3CCC4C[C@@H](CCC=C(c5cc(Cl)c(O)c(C(=O)N[C@@H](CCC(=O)O)C(=O)O)c5)c5cc(Cl)c(O)c(C(=O)N[C@@H](CCC(=O)O)C(=O)O)c5)CC[C@]4(C)[C@H]3CC[C@]12C (some centres undefined),–,> 125,82,–,8.9
CC(C)CCCC(C)[C@H]1CC[C@H]2[C@@H]3CCC4C[C@@H](CCC=C(c5cc(Cl)c(OCc6ccccc6C(=O)O)c(C(=O)O)c5)c5cc(Cl)c(OCc6ccccc6C(=O)O)c(C(=O)O)c5)CC[C@]4(C)[C@H]3CC[C@]12C (some centres undefined),39.8,–,–,–,> 37
CC(C)CCCC(C)[C@H]1CC[C@H]2[C@@H]3CCC4C[C@@H](CCCC(c5cc(Cl)c(OCc6ccc(C(=O)O)cc6)c(C(=O)O)c5)c5cc(Cl)c(OCc6ccc(C(=O)O)cc6)c(C(=O)O)c5)CC[C@]4(C)[C@H]3CC[C@]12C (some centres undefined),4.8,> 125,> 200,–,5.1
CC(C)CCCC(C)[C@H]1CC[C@H]2[C@@H]3CCC4C[C@@H](CCC=C(c5cc(Cl)c(OCc6ccc(-c7ccc(C(=O)O)cc7)cc6)c(C(=O)O)c5)c5cc(Cl)c(OCc6ccc(-c7ccc(C(=O)O)cc7)cc6)c(C(=O)O)c5)CC[C@]4(C)[C@H]3CC[C@]12C (some centres undefined),> 100,100,–,–,> 100
CC(C)CCCC(C)[C@H]1CC[C@H]2[C@@H]3CCC4C[C@@H](CCC=C(c5cc(Cl)c(OCc6ccc(-c7ccccc7C(=O)O)cc6)c(C(=O)O)c5)c5cc(Cl)c(OCc6ccc(-c7ccccc7C(=O)O)cc6)c(C(=O)O)c5)CC[C@]4(C)[C@H]3CC[C@]12C (some centres undefined),5.2,–,–,–,10.1
